Test results reported in ChEMBL document CHEMBL4138171, “Design, synthesis and biological evaluation of novel aryldiketo acids with enhanced antibacterial activity against multidrug resistant bacterial strains” (Eur J Med Chem, 2018).
In brackets after ≈: the same amount, converted by molar mass.

What was measured:
Albumin [1] = target: T1, Albumin (Homo sapiens, UniProt P02768); assay: Binding affinity to human serum albumin at 310K by Stern-Volmer plot method; type: ADME; details: isolated protein
In short: (§1)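 Fatty acid-free HSA held at 5 × 10^-7 M in 30 mM PBS pH 7.38, titrated with compound DMSO stock at 0.5–8 molar equivalents (final DMSO ≤2%). Equilibrated 20 min after each addition. Fluorescence excitation 280 nm, emission 300–450 nm, PBS background subtracted. Quenching recorded at 293, 303 and 310 K and analysed by Stern-Volmer, molar ratio and van't Hoff treatment.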

Albumin [2] = target: T1, Albumin; assay: Binding affinity to human serum albumin at 293K by Stern-Volmer plot method; type: ADME; details: isolated protein; in short: as §1
Escherichia coli = assay: Antibacterial activity against Escherichia coli NCTC 12241 after 16 hrs by microdilution method; type: functional; details: NCTC 12241, 16 h
In short: (§2)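 Broth microdilution in cation-adjusted Mueller-Hinton broth (20 mg/l Ca2+, 10 mg/L Mg2+), inoculum 5×10^5 CFU/mL. Compounds from DMSO stocks, final DMSO <1%, tested over 0.12–128 µg/ml. Incubated 37 °C and read visually after 16 h. MIC is the lowest concentration with no visible growth, determined at least twice and converted to µmol/L.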

Albumin [3] = target: T1, Albumin; assay: Binding affinity to human serum albumin assessed as Gibbs free energy change at 310K by Van't Hoff plot method; type: ADME; details: isolated protein; in short: as §1
Staphylococcus aureus [4] = assay: Antibacterial activity against methicillin-resistant Staphylococcus aureus NCTC 13373 after 16 hrs by microdilution method; type: functional; details: NCTC 13373, 16 h
In short: (§3)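 Broth microdilution in cation-adjusted Mueller-Hinton broth (20 mg/l Ca2+, 10 mg/L Mg2+), inoculum 5×10^5 CFU/mL. Compounds in DMSO, solvent under 1% in well, tested over 0.12-128 µg/ml. […] Each determined at least twice; values converted to µmol/L.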

Albumin [5] = target: T1, Albumin; assay: Binding affinity to human serum albumin assessed as Gibbs free energy change at 293K by Van't Hoff plot method; type: ADME; details: isolated protein; in short: as §1
Albumin [6] = target: T1, Albumin; assay: Binding affinity to human serum albumin at 303K by Van't Hoff plot method; type: ADME; details: isolated protein; in short: as §1
Staphylococcus aureus [7] = assay: Antibacterial activity against tetracycline/methicillin-resistant Staphylococcus aureus XU212 after 16 hrs by microdilution method; type: functional; details: XU212, 16 h; in short: as §3
Staphylococcus aureus [8] = assay: Antibacterial activity against erythromycin-resistant Staphylococcus aureus RN4220 after 16 hrs by microdilution method; type: functional; details: RN4220, 16 h; in short: as §3
Albumin [9] = target: T1, Albumin; assay: Binding affinity to human serum albumin at 310K by fluorescence spectroscopic method; type: ADME; details: isolated protein; in short: as §1
[10] = Acidity constant, pKa of the compound at 5 x 10^-5 M by UV/Vis spectrophotometric titration method; type: physicochemical
In short: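 Spectrophotometric titration at 20 ± 0.5 °C of a 5 × 10^-5 M working solution (ethanol, then 10 mM phosphate buffer pH 10.44, I = 0.1 M NaCl). Acidified stepwise with H3PO4 to pH ~4, with pH monitored continuously. UV/Vis spectra 210–600 nm against blank. pKa2 taken from the slope of the linearized absorbance equation. Three sets; mean ± 95% CI.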

Enterococcus faecalis = assay: Antibacterial activity against Enterococcus faecalis NCTC 12697 after 16 hrs by microdilution method; type: functional; details: NCTC 12697, 16 h; in short: as §2
Albumin [11] = target: T1, Albumin; assay: Binding affinity to human serum albumin assessed as Gibbs free energy change at 303K by Van't Hoff plot method; type: ADME; details: isolated protein; in short: as §1
Staphylococcus aureus [12] = assay: Antibacterial activity against methicillin-sensitive Staphylococcus aureus NCTC 12981 after 16 hrs by microdilution method; type: functional; details: NCTC 12981, 16 h; in short: as §2
Staphylococcus aureus [13] = assay: Antibacterial activity against Norfloxacin-resistant Staphylococcus aureus 1199B over-expressing NorA after 16 hrs by microdilution method; type: functional; in short: as §3
Albumin [14] = target: T1, Albumin; assay: Binding affinity to human serum albumin assessed as change in enthalpy at 293K by Van't Hoff plot method; type: ADME; details: isolated protein; in short: as §1
Albumin [15] = target: T1, Albumin; assay: Binding affinity to human serum albumin at 310K by Van't Hoff plot method; type: ADME; details: isolated protein; in short: as §1
Albumin [16] = target: T1, Albumin; assay: Binding affinity to human serum albumin at 303K by Stern-Volmer plot method; type: ADME; details: isolated protein; in short: as §1
Bacillus subtilis = assay: Antibacterial activity against Bacillus subtilis NCTC 10400 after 16 hrs by microdilution method; type: functional; details: NCTC 10400, 16 h; in short: as §2
Albumin [17] = target: T1, Albumin; assay: Binding affinity to human serum albumin at 293K by Van't Hoff plot method; type: ADME; details: isolated protein; in short: as §1
Staphylococcus aureus [18] = assay: Antibacterial activity against Staphylococcus aureus EMRSA-15 after 16 hrs by microdilution method; type: functional; details: EMRSA-15, 16 h; in short: as §2
[19] = Cytotoxicity against human MRC5 cells; type: cell-based
Albumin [20] = target: T1, Albumin; assay: Binding affinity to human serum albumin assessed as change in entropy at 293K by Van't Hoff plot method; type: ADME; details: isolated protein; in short: as §1
[21] = Octanol/phosphate buffer distribution co-efficient, log D of the compound at 7.4 by shake-flask method; type: physicochemical; details: pH 7.4
In short: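 Shake-flask partition between octanol and 10 mM phosphate buffer pH 7.4. Compound stock 5.0 × 10^-3 M in buffer-saturated octanol. Aqueous concentration measured spectrophotometrically against a calibration curve; octanol concentration taken by difference. Three octanol/buffer volume ratios; mean ± 95% CI.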

Albumin [22] = target: T1, Albumin; assay: Binding affinity to human serum albumin at 293K by fluorescence spectroscopic method; type: ADME; details: isolated protein; in short: as §1
Albumin [23] = target: T1, Albumin; assay: Binding affinity to human serum albumin at 303K by fluorescence spectroscopic method; type: ADME; details: isolated protein; in short: as §1

T1 sequence (P02768 whole entry): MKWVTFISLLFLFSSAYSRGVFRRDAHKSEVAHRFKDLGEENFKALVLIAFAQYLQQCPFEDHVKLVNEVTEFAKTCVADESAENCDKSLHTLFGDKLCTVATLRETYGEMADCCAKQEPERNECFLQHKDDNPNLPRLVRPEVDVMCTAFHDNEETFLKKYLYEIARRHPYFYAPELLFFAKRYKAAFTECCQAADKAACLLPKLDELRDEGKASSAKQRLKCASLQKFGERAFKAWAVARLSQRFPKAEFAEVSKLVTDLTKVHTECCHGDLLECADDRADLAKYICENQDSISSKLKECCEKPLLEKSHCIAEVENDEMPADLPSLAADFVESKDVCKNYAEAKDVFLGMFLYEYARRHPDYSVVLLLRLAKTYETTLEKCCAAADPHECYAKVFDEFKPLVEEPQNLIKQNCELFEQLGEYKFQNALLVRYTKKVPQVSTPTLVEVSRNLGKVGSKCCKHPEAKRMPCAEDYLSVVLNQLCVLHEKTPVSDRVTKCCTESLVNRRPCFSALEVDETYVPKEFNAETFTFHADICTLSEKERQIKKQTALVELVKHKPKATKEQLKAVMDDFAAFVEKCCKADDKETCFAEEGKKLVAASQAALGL

`O=C(O)/C(O)=C/C(=O)c1cc(C2CCCCC2)ccc1C1CCCCC1` gave a KSV (Albumin [1]) of 1.48 ×10⁶ /M, a Ka (Albumin [1]) of 0.95 ×10⁶ /M and a Kq (Albumin [1]) of 2.09 ×10¹⁴ /M/s. It also gave a KSV (Albumin [2]) of 1.72 ×10⁶ /M, a Ka (Albumin [2]) of 1.06 ×10⁶ /M and a Kq (Albumin [2]) of 2.42 ×10¹⁴ /M/s. It also gave an MIC (Escherichia coli) greater than 128 µg/mL, a deltaG (Albumin [3]) of -8.75 kcal/mol and an MIC (Staphylococcus aureus [4]) of 11 µM (≈ 3.92 µg/mL). It also gave a deltaG (Albumin [5]) of -8.36 kcal/mol, a lnK (Albumin [6]) of 14.29 M⁻¹ and an MIC (Staphylococcus aureus [7]) of 11 µM (≈ 3.92 µg/mL). For the same compound, the MIC (Staphylococcus aureus [8]) was 11 µM (≈ 3.92 µg/mL), the logKb (Albumin [9]) was 6.75 and the pKa at 50 µM [10] was 7.56. For the same compound, the MIC (Enterococcus faecalis) was 6 µM (≈ 2.14 µg/mL), the deltaG (Albumin [11]) was -8.6 kcal/mol and the MIC (Staphylococcus aureus [12]) was 11 µM (≈ 3.92 µg/mL). For the same compound, the MIC (Staphylococcus aureus [13]) was 11 µM (≈ 3.92 µg/mL), the deltaH (Albumin [14]) was -1.59 kcal/mol and the lnK (Albumin [15]) was 14.21 M⁻¹. It also gave a KSV (Albumin [16]) of 1.6 ×10⁶ /M, a Ka (Albumin [16]) of 1.02 ×10⁶ /M and a Kq (Albumin [16]) of 2.26 ×10¹⁴ /M/s. For the same compound, the MIC (Bacillus subtilis) was 125 µM (≈ 44.6 µg/mL), the lnK (Albumin [17]) was 14.36 M⁻¹ and the MIC (Staphylococcus aureus [18]) was 22 µM (≈ 7.84 µg/mL). The IC90 [19] was 30 µM, the deltaS (Albumin [20]) was 96.76 J/mol/K and the logD [21] was 2.6. It also gave a logKb (Albumin [22]) of 7.02 and a logKb (Albumin [23]) of 6.84.
